Data published in ChEMBL document CHEMBL1156727, “Synthesis and evaluation of curcumin analogues as potential thioredoxin reductase inhibitors” (Bioorg Med Chem, 2008).
Active and inactive are the calls of the source. No cut-off for these calls is given here.

Tests used:
A549 [1] = experiment: Cytotoxicity against TrxR overexpressing human A549 cells after 48 hrs by MTT assay; assay type: functional
Outline: (§1)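 Cells grown in RPMI 1640 with 10% fetal calf serum, penicillin/streptomycin and 2 mM L-glutamine at 37 °C under 5% CO2. Seeded 1×10⁴/well and left overnight, then exposed 48 h to 0–100 µM. MTT was added for 4 h at 37 °C and formazan dissolved in DMSO, read at 570 nm. Run in quadruplicate; GC50 is the concentration giving 50% of control viability.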

[2] = Inhibition of TrxR preincuabatd for 4 mins
HepG2 = experiment: Cytotoxicity against TrxR overexpressing human HepG2 cells after 48 hrs by MTT assay; assay type: functional; outline: as §1
[3] = Inhibition of TrxR preincuabatd for 2 hrs
A549 [4] = experiment: Cytotoxicity against TrxR overexpressing human cis-diammine-dichloroplatinum (II)-resistant A549 cells after 48 hrs by MTT assay; assay type: functional; outline: as §1
MCF7 = experiment: Cytotoxicity against TrxR overexpressing human doxorubicin-resistant MCF7 cells after 48 hrs by MTT assay; assay type: functional; outline: as §1
[5] = biological target: T1, Thioredoxin reductase (Homo sapiens) (UniProt Q16881+Q9NNW7+Q86VQ6); experiment: Inhibition of TrxR in human HeLa cells at 50 uM after 12 hrs by insulin reduction assay; assay type: cell-based
Outline: (§2)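 Cells (1.5×10⁶) in RPMI 1640 were exposed 12 h; controls got <1% DMSO. Cells were trypsinized and lysed in Tris pH 7.4/Triton/deoxycholate/SDS buffer with protease inhibitors, then spun at 16,000g. Lysate was incubated 30 min at 37 °C with 2.5 mg/ml bovine insulin, NADPH and Trx in HEPES/EDTA pH 7.4. The reaction was stopped with guanidine-HCl/DTNB and read at A412. A no-Trx mixture served as background; activity is % of control, n≥3.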

[6] = biological target: T1, Thioredoxin reductase (Homo sapiens); experiment: Inhibition of TrxR in human MCF7 cells at 50 uM after 12 hrs by insulin reduction assay; assay type: cell-based; outline: as §2
[7] = Inhibition of TrxR preincuabatd for 2 hrs followed by ultrafiltration

SMILES | GC50 (A549 [1]) [µM] | IC50 [2] [µM] | further results
O=C(/C=C(O)/C=C/c1ccc(O)cc1)/C=C/c1ccccc1 | 41.3 | 23.3 | 
COc1cc(/C=C/C(=O)/C=C(O)/C=C/c2ccc(CO)o2)cc(OC)c1OC | >100 | 2 | GC50 (HepG2): >100 µM
COc1cc(/C=C2\CCC/C(=C\c3ccc(O)cc3)C2=O)cc(OC)c1OC |  | 24.9 | 
COc1cc(/C=C/C(=O)CC(=O)/C=C/c2ccc(O)c(OC)c2)ccc1O [CURCUMIN] | 18.2 | 38.3 | IC50 [3]: 4.2 µM; GC50 (A549 [4]): 73 µM
CN(C)c1ccc(/C=C/C(=O)/C=C(O)/C=C/c2ccc(CO)o2)cc1 |  | 62.2 | GC50 (HepG2): >100 µM
O=C(/C=C/c1ccc(O)cc1)CC(=O)/C=C/c1ccc(O)cc1 [BISDEMETHOXYCURCUMIN] |  | > 100 | 
O=C(/C=C(O)/C=C/c1ccc(O)cc1)/C=C/c1ccccc1Br |  | 50 | 
COc1cc(/C=C/C(O)=C/C(=O)/C=C/c2ccc(O)cc2)ccc1O [DEMETHOXYCURCUMIN] |  | 20 | 
COc1ccc(/C=C/C(=O)/C=C(O)/C=C/c2ccc(OC)cc2)cc1 |  | > 100 | GC50 (A549 [4]): >100 µM; GC50 (MCF7): >100 µM
COc1cc(/C=C/C(O)=C/C(=O)/C=C/c2ccc(CO)o2)ccc1O | >100 | 1 | GC50 (A549 [4]): 35.8 µM; GC50 (MCF7): 10.6 µM; GC50 (HepG2): >100 µM
O=C(/C=C(O)/C=C/c1ccco1)/C=C/c1ccco1 | 66.4 | 1.6 | GC50 (MCF7): 33.6 µM
COc1cc(/C=C/C(O)=C/C(=O)/C=C/c2ccccc2)ccc1O |  | 57 | 
O=C(/C=C(O)/C=C/c1ccc(CO)o1)/C=C/c1ccccc1 |  | 1.3 | GC50 (HepG2): >100 µM
O=C(/C=C(O)/C=C/c1cccs1)/C=C/c1ccc(O)cc1 |  | 20 | 
COc1cc(/C=C/C(=O)/C=C(O)/C=C/c2ccc(O)cc2)cc(OC)c1OC | 60.1 | 13.8 | 
O=C(/C=C(O)/C=C/c1ccccc1)/C=C/c1ccccc1 |  | > 100 | 
COc1cc(/C=C2\CCC/C(=C\c3ccc(O)cc3)C2=O)ccc1O | >100 | 5.1 | 
COc1cc(/C=C/C(=O)/C=C(O)/C=C/c2ccc(C)o2)ccc1O | >100 | 0.5 | GC50 (A549 [4]): 39.4 µM
COc1ccc(/C=C/C(=O)/C=C(O)/C=C/c2ccc(OC)c(OC)c2)cc1OC [DIMETHYLCURCUMIN] |  | > 100 | 
Cc1ccc(/C=C/C(=O)/C=C(O)/C=C/c2ccc(C)o2)o1 | 52.9 | 0.3 | Activity [5]: Active; Activity [6]: Active; GC50 (A549 [4]): 59.6 µM; GC50 (MCF7): 48.5 µM; GC50 (HepG2): >100 µM; Activity [7]: Active
COc1ccc(/C=C/C(=O)/C=C(O)/C=C/c2ccc(CO)o2)cc1 |  | 0.8 | GC50 (A549 [4]): 12.1 µM; GC50 (MCF7): 10 µM; GC50 (HepG2): >100 µM
